Laboratory results from ChEMBL document CHEMBL1833877, “Antinociceptive properties of bergenin” (J Nat Prod, 2011).

Legend:
Conditions in all cases: in vivo
[1] = test system: Mus musculus; experiment: Toxicity in mouse assessed as renal function measuring serum urea level at 50 mg/kg, ip for seven consecutive days relative to control; type: organism-based; parameters: dose 50 mg/kg, route intraperitoneal
In short: (§1)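 Once-daily ip dosing for seven consecutive days in male mice (22–28 g), with vehicle (2% DMSO in saline) as control. At the end of treatment, blood taken from the retro-orbital plexus under light anesthesia. Serum obtained without anticoagulant by centrifugation at 2500 rpm for 15 min, then assayed biochemically for urea and creatinine. Means ± SEM, 6–9 animals per group.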

[2] = test system: Mus musculus; experiment: Toxicity in mouse assessed as renal function measuring serum creatinine level at 50 mg/kg, ip for seven consecutive days relative to control; type: organism-based; parameters: dose 50 mg/kg, route intraperitoneal; in short: as §1
[3] = test system: Mus musculus; experiment: Toxicity in mouse assessed as liver function measuring serum ALT level at 50 mg/kg, ip for seven consecutive days relative to control; type: organism-based; parameters: dose 50 mg/kg, route intraperitoneal
In short: (§2)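 Mice were weighed and dosed ip once daily for 7 consecutive days, vehicle controls alongside, and monitored for toxic signs and general appearance. At the end, retro-orbital blood was taken under light anesthesia for leukocyte counts. Serum, from blood centrifuged at 2500 rpm for 15 min without anticoagulant, was used for ALT and AST.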

[4] = test system: Mus musculus; experiment: Toxicity in mouse assessed as liver function measuring serum AST level at 50 mg/kg, ip for seven consecutive days relative to control; type: organism-based; parameters: dose 50 mg/kg, route intraperitoneal; in short: as §2
[5] = test system: Mus musculus; experiment: Toxicity in mouse assessed as leukogram at 50 mg/kg, ip for seven consecutive days relative to control; type: organism-based; parameters: dose 50 mg/kg, route intraperitoneal; in short: as §2
[6] = test system: Mus musculus; experiment: Toxicity in mouse assessed as gastric inflammation at 50 mg/kg, ip for seven consecutive days relative to control; type: organism-based, Stomach; parameters: dose 50 mg/kg, route intraperitoneal
In short: (§3)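 After 7 daily ip doses, stomachs were cryosectioned at 3 μm and stained with H&E. Sections were scored blind 0–4 for inflammatory infiltrate, edema, epithelial loss and necrosis. Ten fields (40×) were read per section, means ± SEM.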

[7] = test system: Mus musculus; experiment: Toxicity in mouse assessed as gastric ulcer at 50 mg/kg, ip for seven consecutive days relative to control; type: organism-based, Stomach; parameters: dose 50 mg/kg, route intraperitoneal; in short: as §3
[8] = test system: Mus musculus; experiment: Toxicity in mouse assessed as inflammatory cell infiltrate in gastric mucosa at 50 mg/kg, ip for seven consecutive days relative to control; type: organism-based; parameters: dose 50 mg/kg, route intraperitoneal; in short: as §3
[9] = test system: Mus musculus; experiment: Toxicity in mouse assessed as edema in gastric mucosa at 50 mg/kg, ip for seven consecutive days relative to control; type: organism-based; parameters: dose 50 mg/kg, route intraperitoneal; in short: as §3
[10] = test system: Mus musculus; experiment: Toxicity in mouse assessed as necrosis in gastric mucosa at 50 mg/kg, ip for seven consecutive days relative to control; type: organism-based; parameters: dose 50 mg/kg, route intraperitoneal; in short: as §3
[11] = test system: Mus musculus; experiment: Toxicity in mouse assessed as reduction in corporal mass at 100 mg/kg, ip for seven consecutive days relative to control; type: organism-based; parameters: dose 100 mg/kg, route intraperitoneal; in short: as §2
[12] = test system: Mus musculus; experiment: Toxicity in mouse assessed as change in general appearance at 100 mg/kg, ip for seven consecutive days relative to control; type: organism-based; parameters: dose 100 mg/kg, route intraperitoneal; in short: as §2
[13] = test system: Mus musculus; experiment: Toxicity in mouse assessed as renal function measuring serum urea level at 100 mg/kg, ip for seven consecutive days relative to control; type: organism-based; parameters: dose 100 mg/kg, route intraperitoneal; in short: as §1
[14] = test system: Mus musculus; experiment: Toxicity in mouse assessed as renal function measuring serum creatinine level at 100 mg/kg, ip for seven consecutive days relative to control; type: organism-based; parameters: dose 100 mg/kg, route intraperitoneal; in short: as §1
[15] = test system: Mus musculus; experiment: Toxicity in mouse assessed as liver function measuring serum ALT level at 100 mg/kg, ip for seven consecutive days relative to control; type: organism-based; parameters: dose 100 mg/kg, route intraperitoneal; in short: as §2
[16] = test system: Mus musculus; experiment: Toxicity in mouse assessed as liver function measuring serum AST level at 100 mg/kg, ip for seven consecutive days relative to control; type: organism-based; parameters: dose 100 mg/kg, route intraperitoneal; in short: as §2
[17] = test system: Mus musculus; experiment: Toxicity in mouse assessed as leukogram at 100 mg/kg, ip for seven consecutive days relative to control; type: organism-based; parameters: dose 100 mg/kg, route intraperitoneal; in short: as §2
[18] = test system: Mus musculus; experiment: Toxicity in mouse assessed as gastric inflammation at 100 mg/kg, ip for seven consecutive days relative to control; type: organism-based, Stomach; parameters: dose 100 mg/kg, route intraperitoneal; in short: as §3
[19] = test system: Mus musculus; experiment: Toxicity in mouse assessed as gastric ulcer at 100 mg/kg, ip for seven consecutive days relative to control; type: organism-based, Stomach; parameters: dose 100 mg/kg, route intraperitoneal; in short: as §3
[20] = test system: Mus musculus; experiment: Toxicity in mouse assessed as inflammatory cell infiltrate in gastric mucosa at 100 mg/kg, ip for seven consecutive days relative to control; type: organism-based; parameters: dose 100 mg/kg, route intraperitoneal; in short: as §3
[21] = test system: Mus musculus; experiment: Toxicity in mouse assessed as edema in gastric mucosa at 100 mg/kg, ip for seven consecutive days relative to control; type: organism-based; parameters: dose 100 mg/kg, route intraperitoneal; in short: as §3
[22] = test system: Mus musculus; experiment: Toxicity in mouse assessed as necrosis in gastric mucosa at 100 mg/kg, ip for seven consecutive days relative to control; type: organism-based; parameters: dose 100 mg/kg, route intraperitoneal; in short: as §3
[23] = test system: Mus musculus; experiment: Neurotoxicity in mouse assessed as effect on motor coordination at 100 mg/kg, ip after 40 mins by Rotarod test

Measured: Activity

COc1c(O)cc2c(c1O)[C@@H]1O[C@H](CO)[C@@H](O)[C@H](O)[C@H]1OC2=O [BERGENIN]
Non-toxic: all assays above
